According to ChEMBL document CHEMBL1152820, “Plasmid-encoded ACC-4, an extended-spectrum cephalosporinase variant from Escherichia coli” (Antimicrob Agents Chemother, 2007):
Values after ≈ are worked out from the molar mass of the structure shown.

Tested on: Escherichia coli
Test: Antimicrobial activity against Escherichia coli MC4100 harboring pA-acc1 plasmid by agar dilution technique
Format: functional

With `CO/N=C(\C(=O)N[C@@H]1C(=O)N2C(C(=O)[O-])=C(C[N+]3(C)CCCC3)CS[C@H]12)c1csc(N)n1` as the compound, how does the MIC read?
The MIC was 0.12 µg/mL (≈ 0.25 µM).

How did the MIC turn out when `CC1(C)S[C@@H]2[C@H](NC(=O)[C@H](N)c3ccc(O)cc3)C(=O)N2[C@H]1C(=O)O` [AMOXICILLIN] was run?
Its MIC is over 512 µg/mL.

Which MIC does the source give for `C[C@H]1[C@H](NC(=O)/C(=N\OC(C)(C)C(=O)O)c2csc(N)n2)C(=O)N1S(=O)(=O)O` [AZTREONAM] here?
The MIC was 0.5 µg/mL (≈ 1.15 µM).

For `N[C@@H](C(=O)N[C@@H]1C(=O)N2C(C(=O)O)=C(Cl)CS[C@H]12)c1ccccc1` [CEFACLOR ANHYDROUS], which MIC is on record?
Its MIC is over 512 µg/mL.

Which MIC does the source give for `CO/N=C(\C(=O)N[C@@H]1C(=O)N2C(C(=O)O)=C(COC(C)=O)CS[C@H]12)c1csc(N)n1` [CEFOTAXIME] here?
The MIC was 8 µg/mL (≈ 17.6 µM).

For `CO[C@@]1(NC(=O)C2SC(=C(C(N)=O)C(=O)O)S2)C(=O)N2C(C(=O)O)=C(CSc3nnnn3C)CS[C@@H]21` (stereo partly specified) [CEFOTETAN], which MIC is on record?
The MIC was 1 µg/mL (≈ 1.74 µM).

`CO[C@@]1(NC(=O)Cc2cccs2)C(=O)N2C(C(=O)O)=C(COC(N)=O)CS[C@@H]21` [CEFOXITIN] was tested. Which MIC did it give?
Its MIC is 4 µg/mL (≈ 9.36 µM).

Biological target: T1, Beta-lactamase ACC-4 (Escherichia coli, UniProt A4ZYU9)
T1 sequence (A4ZYU9 whole entry): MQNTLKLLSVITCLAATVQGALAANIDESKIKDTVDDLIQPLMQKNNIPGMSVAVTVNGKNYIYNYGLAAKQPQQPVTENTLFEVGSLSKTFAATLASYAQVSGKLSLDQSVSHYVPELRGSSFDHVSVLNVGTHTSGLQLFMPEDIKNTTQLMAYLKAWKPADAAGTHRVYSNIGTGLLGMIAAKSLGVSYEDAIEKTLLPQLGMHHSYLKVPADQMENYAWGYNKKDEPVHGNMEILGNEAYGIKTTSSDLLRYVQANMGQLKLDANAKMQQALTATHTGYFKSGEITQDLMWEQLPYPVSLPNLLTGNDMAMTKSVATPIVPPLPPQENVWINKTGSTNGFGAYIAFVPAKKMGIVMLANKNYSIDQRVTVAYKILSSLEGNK
Test: Inhibition of Escherichia coli beta-lactamase ACC4
Procedure, shortened: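 ACC-4 from mid-log E. coli(pS18-d): sonicated, ultracentrifuged, Q-Sepharose flowthrough then S-Sepharose (0–0.6 M NaCl gradient, phosphate pH 6.8), >95% pure by SDS-PAGE.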

With `C[C@H]1[C@H](NC(=O)/C(=N\OC(C)(C)C(=O)O)c2csc(N)n2)C(=O)N1S(=O)(=O)O` [AZTREONAM] as the compound, how does the IC50 read?
Its IC50 is 32 nM.

Tested on: Escherichia coli
Test: Antimicrobial activity against Escherichia coli MC4100 harboring pACYC184 plasmid by agar dilution technique
Format: functional

For `CC1(C)S[C@@H]2[C@H](NC(=O)[C@H](N)c3ccc(O)cc3)C(=O)N2[C@H]1C(=O)O` [AMOXICILLIN], which MIC is on record?
Its MIC is 4 µg/mL (≈ 10.9 µM).

With `N[C@@H](C(=O)N[C@@H]1C(=O)N2C(C(=O)O)=C(Cl)CS[C@H]12)c1ccccc1` [CEFACLOR ANHYDROUS] as the compound, how does the MIC read?
The MIC was 2 µg/mL (≈ 5.44 µM).

Which MIC does the source give for `CO/N=C(\C(=O)N[C@@H]1C(=O)N2C(C(=O)O)=C(COC(C)=O)CS[C@H]12)c1csc(N)n1` [CEFOTAXIME] here?
The MIC was at most 0.06 µg/mL.

For `CO[C@@]1(NC(=O)C2SC(=C(C(N)=O)C(=O)O)S2)C(=O)N2C(C(=O)O)=C(CSc3nnnn3C)CS[C@@H]21` (stereo partly specified) [CEFOTETAN], which MIC is on record?
Its MIC is 0.5 µg/mL (≈ 0.869 µM).

With `CO[C@@]1(NC(=O)Cc2cccs2)C(=O)N2C(C(=O)O)=C(COC(N)=O)CS[C@@H]21` [CEFOXITIN] as the compound, how does the MIC read?
Its MIC is 2 µg/mL (≈ 4.68 µM).

Tested on: Hafnia alvei
Test: Activity of Hafnia alvei beta-lactamase ACC-1 assessed as nmol of compound hydrolysis per ug of protein

With `CO/N=C(\C(=O)N[C@@H]1C(=O)N2C(C(=O)O)=C(COC(C)=O)CS[C@H]12)c1csc(N)n1` [CEFOTAXIME] as the compound, how does the Vmax read?
The Vmax was under 0.01 nmol/min/µg.

How did the Vmax turn out when `CO[C@@]1(NC(=O)Cc2cccs2)C(=O)N2C(C(=O)O)=C(COC(N)=O)CS[C@@H]21` [CEFOXITIN] was run?
The Vmax was under 0.002 nmol/min/µg.

Tested on: Escherichia coli
Test: Antimicrobial activity against Escherichia coli MC4100 harboring pBCSK plasmid by agar dilution technique
Format: functional

How did the MIC turn out when `CC1(C)S[C@@H]2[C@H](NC(=O)[C@H](N)c3ccc(O)cc3)C(=O)N2[C@H]1C(=O)O` [AMOXICILLIN] was run?
Its MIC is 4 µg/mL (≈ 10.9 µM).

How did the MIC turn out when `N[C@@H](C(=O)N[C@@H]1C(=O)N2C(C(=O)O)=C(Cl)CS[C@H]12)c1ccccc1` [CEFACLOR ANHYDROUS] was run?
The MIC was 2 µg/mL (≈ 5.44 µM).

Which MIC does the source give for `CO/N=C(\C(=O)N[C@@H]1C(=O)N2C(C(=O)O)=C(COC(C)=O)CS[C@H]12)c1csc(N)n1` [CEFOTAXIME] here?
The MIC was at most 0.06 µg/mL.

Which MIC does the source give for `CO[C@@]1(NC(=O)C2SC(=C(C(N)=O)C(=O)O)S2)C(=O)N2C(C(=O)O)=C(CSc3nnnn3C)CS[C@@H]21` (stereo partly specified) [CEFOTETAN] here?
The MIC was 0.5 µg/mL (≈ 0.869 µM).

Which MIC does the source give for `CO[C@@]1(NC(=O)Cc2cccs2)C(=O)N2C(C(=O)O)=C(COC(N)=O)CS[C@@H]21` [CEFOXITIN] here?
The MIC was 2 µg/mL (≈ 4.68 µM).

Tested on: Escherichia coli
Test: Antimicrobial activity against Escherichia coli MC4100 harboring pB-acc4 plasmid by agar dilution technique
Format: functional

With `CO/N=C(\C(=O)N[C@@H]1C(=O)N2C(C(=O)[O-])=C(C[N+]3(C)CCCC3)CS[C@H]12)c1csc(N)n1` as the compound, how does the MIC read?
The MIC was 0.25 µg/mL (≈ 0.52 µM).

How did the MIC turn out when `CC1(C)S[C@@H]2[C@H](NC(=O)[C@H](N)c3ccc(O)cc3)C(=O)N2[C@H]1C(=O)O` [AMOXICILLIN] was run?
Its MIC is over 512 µg/mL.

`C[C@H]1[C@H](NC(=O)/C(=N\OC(C)(C)C(=O)O)c2csc(N)n2)C(=O)N1S(=O)(=O)O` [AZTREONAM] was tested. Which MIC did it give?
The MIC was 2 µg/mL (≈ 4.59 µM).

Which MIC does the source give for `N[C@@H](C(=O)N[C@@H]1C(=O)N2C(C(=O)O)=C(Cl)CS[C@H]12)c1ccccc1` [CEFACLOR ANHYDROUS] here?
Its MIC is over 512 µg/mL.

With `CO/N=C(\C(=O)N[C@@H]1C(=O)N2C(C(=O)O)=C(COC(C)=O)CS[C@H]12)c1csc(N)n1` [CEFOTAXIME] as the compound, how does the MIC read?
The MIC was 64 µg/mL (≈ 141 µM).

With `CO[C@@]1(NC(=O)C2SC(=C(C(N)=O)C(=O)O)S2)C(=O)N2C(C(=O)O)=C(CSc3nnnn3C)CS[C@@H]21` (stereo partly specified) [CEFOTETAN] as the compound, how does the MIC read?
Its MIC is 1 µg/mL (≈ 1.74 µM).

`CO[C@@]1(NC(=O)Cc2cccs2)C(=O)N2C(C(=O)O)=C(COC(N)=O)CS[C@@H]21` [CEFOXITIN] was tested. Which MIC did it give?
Its MIC is 4 µg/mL (≈ 9.36 µM).

Tested on: Escherichia coli
Test: Antimicrobial activity against Escherichia coli MC4100 harboring pB-acc1 plasmid by agar dilution technique
Format: functional

`CO/N=C(\C(=O)N[C@@H]1C(=O)N2C(C(=O)[O-])=C(C[N+]3(C)CCCC3)CS[C@H]12)c1csc(N)n1` was tested. Which MIC did it give?
The MIC was 0.12 µg/mL (≈ 0.25 µM).

With `CC1(C)S[C@@H]2[C@H](NC(=O)[C@H](N)c3ccc(O)cc3)C(=O)N2[C@H]1C(=O)O` [AMOXICILLIN] as the compound, how does the MIC read?
The MIC was over 512 µg/mL.

For `C[C@H]1[C@H](NC(=O)/C(=N\OC(C)(C)C(=O)O)c2csc(N)n2)C(=O)N1S(=O)(=O)O` [AZTREONAM], which MIC is on record?
The MIC was 1 µg/mL (≈ 2.3 µM).

How did the MIC turn out when `N[C@@H](C(=O)N[C@@H]1C(=O)N2C(C(=O)O)=C(Cl)CS[C@H]12)c1ccccc1` [CEFACLOR ANHYDROUS] was run?
Its MIC is over 512 µg/mL.

For `CO/N=C(\C(=O)N[C@@H]1C(=O)N2C(C(=O)O)=C(COC(C)=O)CS[C@H]12)c1csc(N)n1` [CEFOTAXIME], which MIC is on record?
Its MIC is 16 µg/mL (≈ 35.1 µM).

How did the MIC turn out when `CO[C@@]1(NC(=O)C2SC(=C(C(N)=O)C(=O)O)S2)C(=O)N2C(C(=O)O)=C(CSc3nnnn3C)CS[C@@H]21` (stereo partly specified) [CEFOTETAN] was run?
Its MIC is 1 µg/mL (≈ 1.74 µM).

How did the MIC turn out when `CO[C@@]1(NC(=O)Cc2cccs2)C(=O)N2C(C(=O)O)=C(COC(N)=O)CS[C@@H]21` [CEFOXITIN] was run?
Its MIC is 4 µg/mL (≈ 9.36 µM).

Tested on: Escherichia coli
Test: Antimicrobial activity against Escherichia coli MC4100 harboring pA-acc4 plasmid by agar dilution technique
Format: functional

With `CO/N=C(\C(=O)N[C@@H]1C(=O)N2C(C(=O)[O-])=C(C[N+]3(C)CCCC3)CS[C@H]12)c1csc(N)n1` as the compound, how does the MIC read?
Its MIC is 0.12 µg/mL (≈ 0.25 µM).

How did the MIC turn out when `CC1(C)S[C@@H]2[C@H](NC(=O)[C@H](N)c3ccc(O)cc3)C(=O)N2[C@H]1C(=O)O` [AMOXICILLIN] was run?
Its MIC is over 512 µg/mL.

With `C[C@H]1[C@H](NC(=O)/C(=N\OC(C)(C)C(=O)O)c2csc(N)n2)C(=O)N1S(=O)(=O)O` [AZTREONAM] as the compound, how does the MIC read?
Its MIC is 2 µg/mL (≈ 4.59 µM).

`N[C@@H](C(=O)N[C@@H]1C(=O)N2C(C(=O)O)=C(Cl)CS[C@H]12)c1ccccc1` [CEFACLOR ANHYDROUS] was tested. Which MIC did it give?
Its MIC is over 512 µg/mL.

How did the MIC turn out when `CO/N=C(\C(=O)N[C@@H]1C(=O)N2C(C(=O)O)=C(COC(C)=O)CS[C@H]12)c1csc(N)n1` [CEFOTAXIME] was run?
Its MIC is 32 µg/mL (≈ 70.3 µM).

How did the MIC turn out when `CO[C@@]1(NC(=O)C2SC(=C(C(N)=O)C(=O)O)S2)C(=O)N2C(C(=O)O)=C(CSc3nnnn3C)CS[C@@H]21` (stereo partly specified) [CEFOTETAN] was run?
Its MIC is 1 µg/mL (≈ 1.74 µM).

Which MIC does the source give for `CO[C@@]1(NC(=O)Cc2cccs2)C(=O)N2C(C(=O)O)=C(COC(N)=O)CS[C@@H]21` [CEFOXITIN] here?
Its MIC is 4 µg/mL (≈ 9.36 µM).
